Test results from ChEMBL document CHEMBL3244290, “N-Alkyl derivatives of (+/-)-alpha-methyldopamine” (J Med Chem, 1979).
Calls of active or inactive are those of the source. The rule behind the calls is not given here.

How the values were obtained:
Rattus norvegicus [1] = organism: Rattus norvegicus; assay: Toxicity in Sprague-Dawley rat assessed as biting up to 50 ug injection into nucleus accumbens; format: organism-based; conditions: in vivo, other
Summary of the method: (§1)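 Male Sprague-Dawley rats (250 ± 25 g) with stereotaxic guide cannulae aimed at the nucleus accumbens. Tested 10–14 days after surgery with a bilateral 1 μL infusion over 60 s; each rat used once and placement checked histologically. Locomotion counted by photocell cage. Stereotypy scored, where 3–4 = biting, gnawing or licking. Pretreatments given ip: α-methyl-p-tyrosine 250 mg/kg 6 h before, or haloperidol 0.1, propranolol 5 or aceperone 2.5 mg/kg 30 min before.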

Canis lupus familiaris = organism: Canis lupus familiaris; assay: Inhibition of electric stimulated dog right cardioaccelerator nerve; format: functional
Summary of the method: (§2)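 Dog cardioaccelerator nerve preparation under barbital (200 mg/kg) anaesthesia. Compounds given intravenously up to 1.0 mg/kg. Positive chronotropic responses read by cardiometer, with blood pressure taken from the right femoral artery.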

Rattus norvegicus [2] = organism: Rattus norvegicus; assay: Toxicity in Sprague-Dawley rat assessed as locomotor hyperactivity treated bilateral injection into nucleus accumbens at 50 ug; format: organism-based; conditions: in vivo, other; summary of the method: as §1
Mus musculus [3] = assay: Toxicity in albino B.K.W mouse assessed as stereotyped behaviour at 20 to 80 mg/kg, sc; format: organism-based; set-up: dose 20-80 mg/kg, route subcutaneous; conditions: in vivo
Summary of the method: (§3)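 Mice dosed subcutaneously at 20, 40 and 80 mg/kg in 1 mL/kg, doses as free base. Climbing scored as all four paws on the wire, giving a climbing index (% time over 30 min after the first climb) and the maximum time of a single climb. Circling was tested in mice with a unilateral caudate-putamen electrolesion, pre-selected for circling of 7 or more revolutions/2 min in response to apomorphine. Stereotypy was also recorded.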

Felis catus [4] = organism: Felis catus; assay: Inhibition of field stimulation-induced positive ionotrophic response in cat atria; format: functional; conditions: Cardiac atrium
Canis familiaris [5] = assay: Toxicity in dog assessed as emesis at 2 mg/kg, sc; format: organism-based, Canis lupus familiaris; set-up: dose 2 mg/kg, route subcutaneous; conditions: in vivo
Summary of the method: (§4)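 Unanaesthetised dogs. For emesis, compound given sc and dogs watched 45 min for an emetic response. For antagonism, compound given sc and apomorphine 100 μg/kg 15 min later.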

Mus musculus [6] = assay: Toxicity in albino B.K.W mouse assessed as circling behaviour at 20 to 80 mg/kg, sc; format: organism-based; set-up: dose 20-80 mg/kg, route subcutaneous; conditions: in vivo; summary of the method: as §3
Mus musculus [7] = assay: Toxicity in albino B.K.W mouse assessed as climbing behaviour at 20 to 80 mg/kg, sc; format: organism-based; set-up: dose 20-80 mg/kg, route subcutaneous; conditions: in vivo; summary of the method: as §3
Canis familiaris [8] = assay: Increase in blood pressure in dog at 30 ug/kg, iv by cardiotachometer; format: functional, Canis lupus familiaris
Summary of the method: (§5)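 Anaesthetised dog (barbital 200 mg/kg). Compounds given intravenously, highest dose tested 1.0 mg/kg. Blood pressure recorded from the right femoral artery and heart rate by cardiometer. Resting heart rate, blood pressure and positive chronotropic responses were assessed after dosing. Doses calculated as free base.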

Canis familiaris [9] = assay: Increase in heart rate in dog assessed as beats at 30 ug/kg, iv by cardiotachometer; format: functional, Canis lupus familiaris; summary of the method: as §5
Felis catus [10] = organism: Felis catus; assay: Inhibition of field stimulation-induced positive chronotrophic response in cat atria; format: functional; conditions: Cardiac atrium
[11] = Toxicity in pigeon assessed as pecking; conditions: columbidae
Summary of the method: (§6)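 Pigeons. Compounds given intramuscularly at up to 4 mg/kg to test induction of pecking. Antagonism of pecking induced by apomorphine (1.62 μM/kg) was also tested, and ED50 values were estimated.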

Rattus norvegicus [12] = organism: Rattus norvegicus; assay: Toxicity in Sprague-Dawley rat assessed as gnawing up to 50 ug injection into nucleus accumbens; format: organism-based; conditions: in vivo, other; summary of the method: as §1
Canis familiaris [13] = assay: Inhibition of apomorphine-induced emesis in dog at 2 mg/kg, sc; format: functional, organism-based; set-up: dose 2 mg/kg; conditions: Canis lupus familiaris; summary of the method: as §4
Rattus norvegicus [14] = organism: Rattus norvegicus; assay: Toxicity in Sprague-Dawley rat assessed as licking up to 50 ug injection into nucleus accumbens; format: organism-based; conditions: in vivo, other; summary of the method: as §1
Canis familiaris [15] = assay: Increase in blood pressure in dog at 0.5 mg/kg, iv by cardiotachometer; format: functional, Canis lupus familiaris; summary of the method: as §5
Canis familiaris [16] = assay: Increase in heart rate in dog at 1 mg/kg, iv by cardiotachometer; format: functional, organism-based; set-up: dose 1 mg/kg; conditions: Canis lupus familiaris; summary of the method: as §5
Canis familiaris [17] = assay: Increase in ionotrophic response in dog following field stimulation at 1 mg/kg, iv by cardiotachometer; format: functional, organism-based; set-up: dose 1 mg/kg; conditions: Canis lupus familiaris; summary of the method: as §2
Rattus norvegicus [18] = assay: Induction of rotation in rat with unilateral denervation of caudate nucleus at 4 mg/kg, sc; format: functional, organism-based; set-up: dose 4 mg/kg
Summary of the method: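 Rats given a unilateral 6-hydroxydopamine injection into the substantia nigra. Compounds dosed subcutaneously and the rotations they induced were counted. Apomorphine served as the reference.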

Canis familiaris [19] = assay: Increase in ionotrophic response in iv dosed dog following field stimulation assessed as minimum effective dose by cardiotachometer; format: functional, Canis lupus familiaris; set-up: unit not given here; summary of the method: as §2
Canis familiaris [20] = assay: Increase in resting heart rate in dog at 0.5 mg/kg, iv by cardiotachometer; format: functional, organism-based; set-up: dose 0.5 mg/kg; conditions: Canis lupus familiaris; summary of the method: as §5
Columbidae = assay: Inhibition of apomorphine-induced pecking in pigeon; format: functional; summary of the method: as §6
Canis familiaris [21] = assay: Increase in resting heart rate in dog at […], iv by cardiotachometer; format: functional, organism-based; conditions: Canis lupus familiaris; summary of the method: as §5
Canis familiaris [22] = assay: Increase in blood pressure in dog at 50 ug/kg, iv by cardiotachometer; format: functional, Canis lupus familiaris; summary of the method: as §5
Canis familiaris [23] = assay: Increase in heart rate in dog assessed as beats at 50 ug/kg, iv by cardiotachometer; format: functional, Canis lupus familiaris; summary of the method: as §5

| Compound | Activity (Rattus norvegicus [1]) | inhibition (Canis lupus familiaris) | Activity (Rattus norvegicus [2]) | Activity (Mus musculus [3]) | inhibition (Felis catus [4]) | Activity (Canis familiaris [5]) | Activity (Mus musculus [6]) | Activity (Mus musculus [7]) | inhibition (Felis catus [10]) | Activity [11] | Activity (Rattus norvegicus [12]) | Activity (Canis familiaris [13]) | Activity (Rattus norvegicus [14]) | Activity (Canis familiaris [15]) | Activity (Canis familiaris [16]) | Activity (Canis familiaris [17]) | Activity (Rattus norvegicus [18]) | MED (Canis familiaris [19]) | Activity (Canis familiaris [20]) | inhibition (Columbidae) | other results |
| --- | --- | --- | --- | --- | --- | --- | --- | --- | --- | --- | --- | --- | --- | --- | --- | --- | --- | --- | --- | --- | --- |
| Br.CC(C)NC(C)Cc1ccc(O)c(O)c1 (racemic) | Non-toxic | inactive | Non-toxic | Non-toxic | inactive | Non-toxic | Non-toxic | Non-toxic | inactive | Non-toxic | Non-toxic | inactive | Non-toxic |  |  |  |  |  |  |  | Activity (Canis familiaris [8]): 40%; Activity (Canis familiaris [9]): 23 bpm |
| CCCNC(C)Cc1ccc(OC)c(OC)c1.Cl (racemic) | Non-toxic | inactive | Non-toxic |  | inactive | Non-toxic |  |  | inactive | Non-toxic | Non-toxic | inactive | Non-toxic | <=10 mmHg | Active | Active | inactive | 20 | inactive |  |  |
| CCCN(CCC)C(C)Cc1ccc(OC)c(OC)c1.Cl (racemic) |  | inactive |  |  | inactive | Non-toxic |  |  | inactive | Non-toxic |  | inactive |  | <=10 mmHg |  |  |  |  | inactive | Active |  |
| CCNC(C)Cc1ccc(OC)c(OC)c1.Cl (racemic) |  | inactive |  |  | inactive | Non-toxic |  |  | inactive | Non-toxic |  | inactive |  | <=10 mmHg |  |  |  |  | inactive |  |  |
| Br.CC(C)N(C)C(C)Cc1ccc(O)c(O)c1 (racemic) | Non-toxic | inactive | Non-toxic | Non-toxic | inactive | Non-toxic | Non-toxic | Non-toxic | inactive | Non-toxic | Non-toxic | inactive | Non-toxic | <=10 mmHg | Active | Active |  | 20 | inactive | Active |  |
| CCN(CC)C(C)Cc1ccc(OC)c(OC)c1.Cl (racemic) |  | inactive |  |  | inactive | Non-toxic |  |  | inactive | Non-toxic |  | inactive |  | <=10 mmHg | Active | Active | inactive | 20 | inactive | Active |  |
| COc1ccc(CC(C)N(C)C(C)C)cc1OC.Cl (racemic) |  | inactive |  |  | inactive | Non-toxic |  |  | inactive | Non-toxic |  | inactive |  | <=10 mmHg | Active | Active |  | 20 | inactive | Active |  |
| CNC(C)Cc1ccc(OC)c(OC)c1.Cl (racemic) |  | inactive |  |  | inactive | Non-toxic |  |  | inactive | Non-toxic |  | inactive |  | <=10 mmHg |  |  | inactive |  | inactive |  |  |
| Br.CC(Cc1ccc(O)c(O)c1)N(C)C (racemic) | Non-toxic | inactive | Non-toxic | Non-toxic | inactive | Non-toxic | Non-toxic | Non-toxic | inactive | Non-toxic | Non-toxic | inactive | Non-toxic |  |  |  |  |  |  |  | Activity (Canis familiaris [21]): Active; Activity (Canis familiaris [22]): 80%; Activity (Canis familiaris [23]): 50 bpm |
| Br.CCCCNC(C)Cc1ccc(O)c(O)c1 (racemic) | Non-toxic | inactive | Non-toxic | Non-toxic | inactive | Non-toxic | Non-toxic | Non-toxic | inactive | Non-toxic | Non-toxic | inactive | Non-toxic | <=10 mmHg |  |  |  |  | inactive |  |  |
| Br.CCCCN(CCCC)C(C)Cc1ccc(O)c(O)c1 (racemic) | Non-toxic | inactive | Non-toxic | Non-toxic | inactive | Non-toxic | Non-toxic | Non-toxic | inactive | Non-toxic | Non-toxic | inactive | Non-toxic |  |  |  |  |  |  |  |  |
| COc1ccc(CC(C)N)cc1OC.Cl (racemic) | Non-toxic | inactive | Non-toxic |  | inactive | Non-toxic |  |  | inactive | Non-toxic | Non-toxic | inactive | Non-toxic | <=10 mmHg |  |  | inactive |  | inactive |  |  |
| CCCCN(CCCC)C(C)Cc1ccc(OC)c(OC)c1.Cl (racemic) |  | inactive |  |  | inactive | Non-toxic |  |  | inactive | Non-toxic |  | inactive |  | <=10 mmHg |  |  |  |  | inactive |  |  |
| COc1ccc(CC(C)NC(C)C)cc1OC.Cl (racemic) |  | inactive |  |  | inactive | Non-toxic |  |  | inactive | Non-toxic |  | inactive |  | <=10 mmHg |  |  | inactive |  | inactive |  |  |
| CCCCNC(C)Cc1ccc(OC)c(OC)c1.Cl (racemic) |  | inactive |  |  | inactive | Non-toxic |  |  | inactive | Non-toxic |  | inactive |  | <=10 mmHg | Active | Active |  | 20 | inactive |  |  |
| COc1ccc(CC(C)N(C)C)cc1OC.Cl (racemic) |  | inactive |  |  | inactive | Non-toxic |  |  | inactive | Non-toxic |  | inactive |  | <=10 mmHg |  |  | inactive |  | inactive | Active |  |
